Key:
Brain = assay: Drug metabolism in Sprague-Dawley rat assessed as 3-trifluoromethylbenzenesulfonamide level in brain at 10 mg/kg, po after 8 hrs; type: ADME, organism-based; parameters: dose 10 mg/kg, route oral; settings: in vivo
Outline: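 Male Sprague-Dawley rats were given a 10 mg/kg oral dose. Parent and metabolite concentrations were measured in whole blood and brain over time, including 8 h postdose.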

[1] = Half life in rat at 3 mg/kg, po and 1 mg/kg, iv; type: ADME, organism-based; settings: in vivo
Outline: (§1)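 Rat pharmacokinetics from iv and po arms: 0.6 mg/kg iv with 1.8 mg/kg po, or 1 mg/kg iv with 3 mg/kg po. AUC was normalized to po dose (μM·h·kg/mg). Clearance (mL/min/kg) and half-life come from the iv arm, and F% is oral bioavailability.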

Canis familiaris [2] = assay: Cardiotoxicity in vagotomized dog assessed as QRS interval at 1 to 10 mg/kg, iv up to 90 mins; type: toxicity, organism-based, Canis lupus familiaris; parameters: dose 1-10 mg/kg, route intravenous; settings: in vivo, 1.5 h
Outline: (§2)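 Anesthetized, vagotomized dogs received an intravenous infusion in sequential rising cumulative doses of 1, 3 and 10 mg/kg. MAP, HR, QRS, PR and QTc were monitored, with plasma exposure sampled at the indicated time points (n = 3).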

Mus musculus = assay: Antinociceptive activity in Cav2.2 deficient mouse SNL neuropathic pain model assessed as reversal of mechanical allodynia at 30 mg/kg, po after 2 hrs; type: functional
Outline: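 Cav2.2+/+ and Cav2.2−/− mice underwent spinal nerve ligation, then got a single 30 mg/kg oral dose. Mechanical allodynia was scored 2 h postdose.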

Rattus norvegicus [3] = assay: Analgesic activity in rat SNL neuropathic pain model assessed as reversal of mechanical allodynia at 30 mg/kg, po after 1 hr; type: functional
Liver microsomes [4] = assay: Drug metabolism in rat liver microsomes assessed as assessed as 3-trifluoromethylbenzenesulfonamide level level; type: ADME, Microsome
hERG [5] = target: T1, hERG (Homo sapiens, UniProt Q12809); assay: Displacement of [35S]-MK-0499 from human ERG at 10 uM; settings: probe [35S]-MK-0499
Outline: (§3)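 hERG binding was measured as displacement of 35S-labeled MK-0499 at single test concentrations.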

Cytochrome P450 3A4 = Cytochrome P450 3A4 (Homo sapiens, UniProt P08684); assay: Inhibition of CYP3A4; type: ADME
[6] = target: T2, Voltage-dependent N-type calcium channel subunit alpha-1B (Homo sapiens, UniProt Q00975); assay: Inhibition of human Cav2.2 expressed CBK cells assessed as inhibition of channel current at 10 uM at holding membrane potential -90 mV by conventional patch clamp electrophysiology assay
Outline: (§4)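 Cav2.2 current block was measured at a depolarized (−40 mV) or hyperpolarized (−90 mV) potential. At −40 mV, n = 2, 3, 4 and 1 at 0.3, 1, 3 and 10 μM. At −90 mV, n = 4 and 6 at 3 and 10 μM. Values are mean ± SEM.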

[7] = Plasma concentration in rat complete Freund's adjuvant-induced pain model at 10 mg/kg, po after 3 hrs; type: ADME, organism-based; parameters: dose 10 mg/kg, route oral
Outline: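 Separate CFA-treated rats given single oral 10 mg/kg dose; plasma exposure measured 3 h after dosing.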

[8] = Plasma concentration in rat complete Freund's adjuvant-induced pain model at 30 mg/kg, po after 3 hrs; type: ADME, organism-based; parameters: dose 30 mg/kg, route oral
Outline: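 Satellite rats in CFA inflammatory pain study, 30 mg/kg po; plasma exposure (μM) at 3 h, n = 2, standard deviation.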

Rattus norvegicus [9] = assay: Antinociceptive activity in rat assessed as reversal of complete Freund's adjuvant-induced pain at 30 mg/kg, po after 3 hrs; type: functional
Outline: (§5)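 In the rat CFA inflammatory pain model, compound was given orally at 30 mg/kg and allodynia was read at 1 and 3 h postdose. Average % reversal = (postdose − predose)/(preinjury − predose) for each rat, n = 6. Plasma exposure at 3 h was measured in satellite rats (n = 2).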

[10] = Drug level rat brain at 100 mg/kg, po after 3 hrs; type: ADME, organism-based; parameters: dose 100 mg/kg, route oral; settings: read-out: Drug uptake
Outline: (§6)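 Rats were dosed orally at 100 mg/kg, motor coordination was tested on a rota-rod 3 h later, and plasma and brain exposure were then measured.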

[11] = Plasma concentration in vagotomized dog at 3 mg/kg, iv after 60 mins; type: ADME, organism-based, Canis lupus familiaris; parameters: dose 3 mg/kg, route intravenous
Outline: (§7)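 Anesthetized, vagotomized dogs; intravenous infusion in sequential rising doses of 1, 3 and 10 mg/kg (cumulative); plasma exposure sampled at indicated time points, n = 3.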

[12] = Fraction unbound in rat plasma; type: ADME, cell-free
[13] = Plasma concentration rat at 100 mg/kg, po after 3 hrs; type: ADME, organism-based; parameters: dose 100 mg/kg, route oral
Outline: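 Rat rota-rod motor coordination study; single 100 mg/kg oral dose; plasma and brain exposure determined 3 h postdose.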

Cav1.2 [14] = target: T3, Cav1.2 (Homo sapiens, UniProt Q13936); assay: Inhibition of Cav1.2 assessed as inhibition of calcium flux at 3 uM by cell based FLIPR assay
Outline: (§8)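 Cav1.2 counterscreen using a related calcium-influx FLIPR assay, run as % inhibition at single concentrations or as a titration.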

Canis familiaris [15] = assay: Cardiotoxicity in vagotomized dog assessed as QTc interval at 1 to 10 mg/kg, iv up to 90 mins; type: toxicity, organism-based, Canis lupus familiaris; parameters: dose 1-10 mg/kg, route intravenous; settings: in vivo, 1.5 h; outline: as §2
Canis familiaris [16] = assay: Cardiotoxicity in vagotomized dog assessed as PR interval at 1 to 10 mg/kg, iv up to 90 mins; type: toxicity, organism-based, Canis lupus familiaris; parameters: dose 1-10 mg/kg, route intravenous; settings: in vivo, 1.5 h; outline: as §2
[17] = Plasma concentration in vagotomized dog at 1 mg/kg, iv after 30 mins; type: ADME, organism-based, Canis lupus familiaris; parameters: dose 1 mg/kg, route intravenous; outline: as §7
[18] = target: T2, Voltage-dependent N-type calcium channel subunit alpha-1B; assay: Inhibition of human Cav2.2 expressed CBK cells assessed as inhibition of channel current at 3 uM at holding membrane potential -40 mV by conventional patch clamp electrophysiology assay; outline: as §4
hERG [19] = target: T1, hERG; assay: Displacement of [35S]-MK-0499 from human ERG at 1 uM; settings: probe [35S]-MK-0499; outline: as §3
Rattus norvegicus [20] = assay: Antinociceptive activity in po dosed rat assessed as reversal of complete Freund's adjuvant-induced pain after 3 hrs; type: functional, organism-based; outline: as §5
[21] = Plasma clearance in rat at 3 mg/kg, po and 1 mg/kg, iv; type: ADME, organism-based; outline: as §1
Rattus norvegicus [22] = assay: Antinociceptive activity in rat assessed as reversal of complete Freund's adjuvant-induced pain at 10 mg/kg, po after 3 hrs; type: functional
Outline: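 Rats had complete Freund's adjuvant-induced inflammatory pain and got oral dosing. Allodynia was read at 1 and 3 h postdose. Percent reversal per rat = (postdose − predose)/(preinjury − predose). Groups had at least six animals, reported as mean + SEM.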

Liver microsomes [23] = assay: Drug metabolism in human liver microsomes assessed as assessed as 3-trifluoromethylbenzenesulfonamide level level; type: ADME, Microsome
Rattus norvegicus [24] = assay: Neurotoxicity in rat assessed as motor coordination at 100 mg/kg, po after 3 hrs; type: toxicity, organism-based; parameters: dose 100 mg/kg, route oral; settings: in vivo; outline: as §6
Rattus norvegicus [25] = assay: Antinociceptive activity in rat assessed as reversal of complete Freund's adjuvant-induced pain at 30 mg/kg, po after 1 hr; type: functional; outline: as §5
Cav1.2 [26] = target: T3, Cav1.2; assay: Inhibition of Cav1.2 assessed as inhibition of calcium flux at 1 uM by cell based FLIPR assay; outline: as §8
Rattus norvegicus [27] = assay: Analgesic activity in rat SNL neuropathic pain model assessed as reversal of mechanical allodynia at 10 mg/kg, po after 1 hr; type: functional
Rattus norvegicus [28] = assay: Dose normalized AUC in rat at 3 mg/kg, po and 1 mg/kg, iv; type: ADME, organism-based; settings: in vivo; outline: as §1
[29] = Metabolic stability in rat liver microsomes assessed as compound remaining at 1 uM after 1 hr; type: ADME, Microsome; settings: read-out: Stability
Outline: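 Compound at 1 μM was incubated with human or rat liver microsomes (1 mg/mL) for 1 h, and the percentage of parent remaining was determined.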

T1 sequence (Q12809 whole entry): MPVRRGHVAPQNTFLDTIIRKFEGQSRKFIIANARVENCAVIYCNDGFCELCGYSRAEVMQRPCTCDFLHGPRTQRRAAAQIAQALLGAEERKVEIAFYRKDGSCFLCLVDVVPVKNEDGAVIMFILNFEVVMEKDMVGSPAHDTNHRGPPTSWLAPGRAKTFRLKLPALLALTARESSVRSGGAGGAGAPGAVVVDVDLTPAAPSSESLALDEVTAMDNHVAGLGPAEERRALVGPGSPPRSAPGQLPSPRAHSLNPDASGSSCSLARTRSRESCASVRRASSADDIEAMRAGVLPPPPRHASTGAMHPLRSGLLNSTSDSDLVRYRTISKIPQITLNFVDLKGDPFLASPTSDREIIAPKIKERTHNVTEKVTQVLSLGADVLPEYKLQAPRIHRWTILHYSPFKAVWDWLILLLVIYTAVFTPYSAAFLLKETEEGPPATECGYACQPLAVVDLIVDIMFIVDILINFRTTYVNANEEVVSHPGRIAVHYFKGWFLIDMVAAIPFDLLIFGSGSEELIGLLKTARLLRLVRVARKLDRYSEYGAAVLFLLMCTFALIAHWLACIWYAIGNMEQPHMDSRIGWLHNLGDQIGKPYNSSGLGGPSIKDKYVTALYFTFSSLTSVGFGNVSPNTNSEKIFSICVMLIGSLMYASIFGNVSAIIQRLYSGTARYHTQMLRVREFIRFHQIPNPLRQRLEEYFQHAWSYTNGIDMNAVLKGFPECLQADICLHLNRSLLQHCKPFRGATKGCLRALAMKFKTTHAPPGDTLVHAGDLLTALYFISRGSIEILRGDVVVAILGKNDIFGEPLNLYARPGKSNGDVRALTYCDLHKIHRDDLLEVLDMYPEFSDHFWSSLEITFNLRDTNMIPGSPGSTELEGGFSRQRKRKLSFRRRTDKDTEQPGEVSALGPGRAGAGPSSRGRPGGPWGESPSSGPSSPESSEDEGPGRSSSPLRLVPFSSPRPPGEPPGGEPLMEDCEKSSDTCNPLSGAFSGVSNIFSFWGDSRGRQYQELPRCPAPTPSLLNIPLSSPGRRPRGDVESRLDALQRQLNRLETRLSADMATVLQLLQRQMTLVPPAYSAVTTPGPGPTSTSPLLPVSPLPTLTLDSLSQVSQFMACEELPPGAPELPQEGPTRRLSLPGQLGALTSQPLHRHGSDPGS
T3 sequence (Q13936 whole entry): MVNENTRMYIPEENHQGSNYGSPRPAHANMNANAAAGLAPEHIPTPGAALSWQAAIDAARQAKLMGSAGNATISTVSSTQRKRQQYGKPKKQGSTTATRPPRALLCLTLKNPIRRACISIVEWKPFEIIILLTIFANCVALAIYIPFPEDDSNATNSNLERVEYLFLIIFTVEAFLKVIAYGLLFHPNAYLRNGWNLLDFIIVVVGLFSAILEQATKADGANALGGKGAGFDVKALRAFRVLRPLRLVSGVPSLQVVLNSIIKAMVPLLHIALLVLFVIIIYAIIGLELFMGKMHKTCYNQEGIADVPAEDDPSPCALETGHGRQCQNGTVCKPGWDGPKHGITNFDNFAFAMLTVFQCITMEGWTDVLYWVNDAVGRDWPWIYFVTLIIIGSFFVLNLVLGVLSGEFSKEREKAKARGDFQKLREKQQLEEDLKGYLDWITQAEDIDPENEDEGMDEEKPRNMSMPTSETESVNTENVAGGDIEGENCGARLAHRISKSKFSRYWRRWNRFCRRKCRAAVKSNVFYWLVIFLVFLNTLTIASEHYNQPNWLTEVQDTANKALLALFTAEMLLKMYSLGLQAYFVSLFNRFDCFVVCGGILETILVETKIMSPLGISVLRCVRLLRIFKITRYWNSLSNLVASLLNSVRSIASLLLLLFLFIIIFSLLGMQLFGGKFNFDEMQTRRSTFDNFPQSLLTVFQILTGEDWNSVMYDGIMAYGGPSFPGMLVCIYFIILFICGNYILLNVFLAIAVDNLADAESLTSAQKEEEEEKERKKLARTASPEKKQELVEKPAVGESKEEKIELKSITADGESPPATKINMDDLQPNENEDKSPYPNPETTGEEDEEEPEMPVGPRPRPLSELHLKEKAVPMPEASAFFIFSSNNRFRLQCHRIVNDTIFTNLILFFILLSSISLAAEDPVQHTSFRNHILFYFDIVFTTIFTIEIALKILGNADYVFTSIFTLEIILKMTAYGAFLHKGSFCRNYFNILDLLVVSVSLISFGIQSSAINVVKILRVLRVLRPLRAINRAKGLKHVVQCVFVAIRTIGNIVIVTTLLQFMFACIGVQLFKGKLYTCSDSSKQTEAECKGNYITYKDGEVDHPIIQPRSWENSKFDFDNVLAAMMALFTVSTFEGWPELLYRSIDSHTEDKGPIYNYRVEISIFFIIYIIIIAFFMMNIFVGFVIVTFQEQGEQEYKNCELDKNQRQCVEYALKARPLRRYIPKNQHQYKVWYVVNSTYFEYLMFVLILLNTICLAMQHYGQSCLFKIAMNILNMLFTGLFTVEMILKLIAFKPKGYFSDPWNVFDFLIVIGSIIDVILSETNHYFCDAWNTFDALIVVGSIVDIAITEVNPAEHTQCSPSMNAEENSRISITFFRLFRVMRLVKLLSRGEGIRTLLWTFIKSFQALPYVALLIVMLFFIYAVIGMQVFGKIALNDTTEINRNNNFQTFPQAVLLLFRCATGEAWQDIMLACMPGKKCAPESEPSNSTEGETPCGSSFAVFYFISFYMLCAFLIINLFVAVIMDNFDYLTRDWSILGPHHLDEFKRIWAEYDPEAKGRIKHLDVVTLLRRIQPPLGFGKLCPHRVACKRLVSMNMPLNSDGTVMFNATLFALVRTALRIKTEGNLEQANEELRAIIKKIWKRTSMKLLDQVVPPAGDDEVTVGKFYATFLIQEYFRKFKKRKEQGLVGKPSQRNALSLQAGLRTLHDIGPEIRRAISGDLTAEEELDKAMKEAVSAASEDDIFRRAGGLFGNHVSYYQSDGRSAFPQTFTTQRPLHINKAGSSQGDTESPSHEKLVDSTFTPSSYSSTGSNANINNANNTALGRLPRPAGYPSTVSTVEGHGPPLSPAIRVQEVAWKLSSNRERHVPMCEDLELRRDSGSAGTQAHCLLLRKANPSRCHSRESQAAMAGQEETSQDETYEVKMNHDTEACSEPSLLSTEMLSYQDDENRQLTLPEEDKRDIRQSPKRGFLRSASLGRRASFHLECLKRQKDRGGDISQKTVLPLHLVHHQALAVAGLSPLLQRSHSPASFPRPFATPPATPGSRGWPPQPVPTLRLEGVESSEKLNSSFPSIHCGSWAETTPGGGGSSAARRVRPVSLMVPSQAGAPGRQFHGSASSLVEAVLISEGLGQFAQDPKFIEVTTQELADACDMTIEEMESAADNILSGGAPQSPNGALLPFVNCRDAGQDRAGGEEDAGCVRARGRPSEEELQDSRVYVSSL
Chain of Cytochrome P450 3A4 (P08684 whole entry): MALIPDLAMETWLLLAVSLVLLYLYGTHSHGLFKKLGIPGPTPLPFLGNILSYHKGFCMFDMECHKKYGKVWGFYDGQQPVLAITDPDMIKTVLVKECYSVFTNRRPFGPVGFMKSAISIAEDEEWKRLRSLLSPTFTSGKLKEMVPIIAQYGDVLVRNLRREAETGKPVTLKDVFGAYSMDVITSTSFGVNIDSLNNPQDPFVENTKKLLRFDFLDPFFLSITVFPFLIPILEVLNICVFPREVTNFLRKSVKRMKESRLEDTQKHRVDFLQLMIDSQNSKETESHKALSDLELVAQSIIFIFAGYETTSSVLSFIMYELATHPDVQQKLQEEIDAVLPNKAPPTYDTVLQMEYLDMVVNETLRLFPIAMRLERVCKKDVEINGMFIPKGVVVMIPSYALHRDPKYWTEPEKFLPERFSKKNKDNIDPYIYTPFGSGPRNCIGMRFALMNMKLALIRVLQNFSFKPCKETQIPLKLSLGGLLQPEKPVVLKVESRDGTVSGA

CS(=O)(=O)c1ccc(F)cc1C(=O)N1CCC(N(C2CC2)S(=O)(=O)c2cccc(C(F)(F)F)c2)CC1
Drug metabolism (Brain): Active | half-life [1]: 1.3 h | Activity (Canis familiaris [2]): Non-toxic | Activity (Mus musculus): 9% | Activity (Rattus norvegicus [3]): 65% | Drug metabolism (Liver microsomes [4]): Active | inhibition at 10 µM (hERG [5]): 32% | IC50 (Cytochrome P450 3A4): 5.1 µM | inhibition [6]: 43% | concentration at 3 h [7]: 1.66 µM | concentration at 3 h [8]: 1.6 µM | Activity (Rattus norvegicus [9]): 57% | concentration at 3 h [10]: 11.9 µM | concentration at 1 h [11]: 5.79 µM | fraction unbound [12]: 0.02 | concentration at 3 h [13]: 9.5 µM | inhibition at 3 µM (Cav1.2 [14]): 34% | Activity (Canis familiaris [15]): Non-toxic | Activity (Canis familiaris [16]): Non-toxic | concentration at 0.5 h [17]: 1.96 µM | inhibition [18]: 84% | inhibition at 1 µM (hERG [19]): 1.6% | Activity (Rattus norvegicus [20]): Dose-dependent effect | clearance [21]: 35 mL/min/kg | Activity (Rattus norvegicus [22]): 49% | Drug metabolism (Liver microsomes [23]): Active | Activity (Rattus norvegicus [24]): Non-toxic | Activity (Rattus norvegicus [25]): 66% | inhibition at 1 µM (Cav1.2 [26]): 18% | Activity (Rattus norvegicus [27]): 45% | AUC/dose (Rattus norvegicus [28]): 0.86 µM·kg·h/mg | remaining at 1 h, 1 µM [29]: 40%
